# Measurements as given in ChEMBL document CHEMBL2203280, “Bicyclic peptidomimetics targeting secreted aspartic protease 2 (SAP2) from Candida albicans reveal a constrained inhibitory chemotype” (Bioorg Med Chem, 2012).
# Molecular target: T1, Secreted aspartic protease 2 (Candida albicans, UniProt P0CS83)
# Assay: Inhibition of candida albicans SAP2
# How it was run: (§1)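 SAP2 protease (1 µg/mL solution) incubated with inhibitor in 0.05% (w/v) BSA, 50 mM sodium citrate pH 3.2, 30 min at 37 °C. Reaction stopped with 10% TCA, kept on ice 30 min, then centrifuged. Supernatant A280 read against a BSA-in-citrate blank. ΔOD per minute measured at inhibitor levels of 5, 1 and 0.1 µM and 5, 1 and 0.1 nM. Pepstatin A run as reference at the same concentrations.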
# T1 sequence (P0CS83 whole entry): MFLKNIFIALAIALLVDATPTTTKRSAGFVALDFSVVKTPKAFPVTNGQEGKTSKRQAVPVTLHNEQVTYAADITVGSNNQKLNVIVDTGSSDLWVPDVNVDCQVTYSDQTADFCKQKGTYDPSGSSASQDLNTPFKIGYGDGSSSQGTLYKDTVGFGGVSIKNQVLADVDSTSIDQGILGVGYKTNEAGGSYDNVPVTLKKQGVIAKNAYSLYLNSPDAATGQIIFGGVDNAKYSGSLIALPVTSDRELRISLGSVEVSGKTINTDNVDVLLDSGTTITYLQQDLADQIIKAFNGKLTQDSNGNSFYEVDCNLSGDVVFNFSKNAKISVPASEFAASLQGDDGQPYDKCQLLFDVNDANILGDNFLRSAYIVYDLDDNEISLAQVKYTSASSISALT
row,Structure (SMILES),Ki
1,CCCCNC(=O)[C@H](C[C@H](O)[C@H](CC1CCCCC1)NC(=O)[C@H](CCCC)N1CCN(C(=O)N2CCN(C)CC2)[C@H](Cc2ccccc2)C1=O)C(C)C,12 nM

# Molecular target: Secreted aspartic protease 2 (Candida albicans) (UniProt P0CS83)
# Sequence (P0CS83 57-398 limits assumed): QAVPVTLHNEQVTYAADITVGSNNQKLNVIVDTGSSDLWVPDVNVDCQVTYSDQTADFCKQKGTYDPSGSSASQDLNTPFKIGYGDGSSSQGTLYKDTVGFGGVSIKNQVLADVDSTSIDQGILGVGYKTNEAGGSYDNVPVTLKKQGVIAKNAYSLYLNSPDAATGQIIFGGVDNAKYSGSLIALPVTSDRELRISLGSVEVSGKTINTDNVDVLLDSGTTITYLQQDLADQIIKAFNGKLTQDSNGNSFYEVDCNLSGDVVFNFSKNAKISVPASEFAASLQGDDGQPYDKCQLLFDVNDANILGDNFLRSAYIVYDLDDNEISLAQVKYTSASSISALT
# Assay: Ratio of pepstatin A IC50 to compound IC50 for candida albicans SAP2 by spectrophotometric analysis
# How it was run: as §1
row,Structure (SMILES),Ratio IC50
1,O=C([C@@H]1O[C@H]2CN(Cc3ccccc3)C(=O)[C@@H]1O2)N1CCCCC1,3

# Molecular target: T1, Secreted aspartic protease 2
# Assay: Inhibition of candida albicans SAP2 using 0.05% BSA as substrate by spectrophotometric analysis
# How it was run: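 SAP2 incubated with inhibitor in 0.05% (w/v) BSA substrate, 50 mM sodium citrate pH 3.2, for 30 min at 37 °C. Stopped with 10% (w/v) TCA, held on ice 30 min, centrifuged 3000 g 10 min. Supernatant A280 read against 0.05% BSA in citrate blank. ΔOD per min taken at six inhibitor concentrations, including 5, 1 and 0.1 nM. Pepstatin A run at matching concentrations.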
row,Structure (SMILES),IC50
1,O=C([C@H]1O[C@@H]2CN(Cc3ccccc3)C(=O)[C@H]1O2)N1CCCCC1,980 nM
2,COC(=O)[C@H](CC(C)C)N1C[C@@H]2O[C@@H](C(=O)N3CCCCC3)[C@@H](O2)C1=O,900 nM
3,CC(C)C[C@H](CO)NC(=O)C1O[C@@H]2CN(Cc3ccccc3)C(=O)[C@H]1O2 (stereo partly drawn),> 10000 nM
4,COC(=O)[C@@H](CC(C)C)N1C[C@@H]2O[C@@H](C(=O)N3CCCCC3)[C@@H](O2)C1=O,890 nM
5,CC(C)C[C@H](CO)NC(=O)C1O[C@H]2CN(Cc3ccccc3)C(=O)[C@@H]1O2 (stereo partly drawn),> 10000 nM
6,CC(C)C[C@@H](CO)NC(=O)C1O[C@@H]2CN(Cc3ccccc3)C(=O)[C@H]1O2 (stereo partly drawn),1100 nM
7,CC(C)C[C@@H](CO)NC(=O)C1O[C@H]2CN(Cc3ccccc3)C(=O)[C@@H]1O2 (stereo partly drawn),550 nM
8,O=C([C@@H]1O[C@H]2CN(Cc3ccccc3)C(=O)[C@@H]1O2)N1CCCCC1,30 nM
9,CC(C)CC(=O)N[C@H](C(=O)N[C@H](C(=O)N[C@@H](CC(C)C)[C@@H](O)CC(=O)N[C@@H](C)C(=O)N[C@@H](CC(C)C)[C@@H](O)CC(=O)O)C(C)C)C(C)C [PEPSTATIN],90 nM
10,COC(=O)[C@@H](CC(C)C)N1C[C@H]2O[C@H](C(=O)N3CCCCC3)[C@H](O2)C1=O,740 nM
11,COC(=O)[C@H](CC(C)C)N1C[C@H]2O[C@H](C(=O)N3CCCCC3)[C@H](O2)C1=O,> 10000 nM
